From PubChem BioAssay AID617 (SRMLSC, 2007) come the findings set out here.

A value given as a limit tells only on which side of the number the result lay.

The test deals with E. coli BW25113 ΔtolC growth inhibition, OD615. The experiment in a line: E. coli ΔtolC antibacterial growth inhibition – strain BW25113 ΔtolC::kan, dose response (AID 617). In a few lines: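 System: E. coli BW25113 ΔtolC::kan bacteria. Amount: 1:1000 diluted subculture inoculum. Medium: LB broth supplemented with kanamycin at 50 µg/mL. Compound dosing: serial dilution series of compound. Schedule: 20 h exposure at 37 °C. Detection: OD615. Measure: IC50 of bacterial growth inhibition. Benchmarks: chloramphenicol control, 30 µM final.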
Consider `COC(=O)c1cc(C(=O)CSc2nc(C)cc(C)n2)ccc1O`, for which the IC50 was 4.31 µM.

As to `N#Cc1cn(CCOc2ccccc2F)c2ccccc12`, the IC50 was 16.1 µM.

Regarding `Cc1c(C(=O)N2CCc3ccccc3C2)sc2nc(-c3ccccc3)cn12`, the IC50 was 13.6 µM.

In the case of `Cc1ccc2c3c1C1(C(=O)N3C(C)(C)CC2C)C(C#N)=C(N)Oc2cc(O)ccc21` (configuration not stated), the concentration for half-maximal inhibition (IC50) was 2.96 µM.

Consider `COC(=O)c1ccc(/C(O)=C(\C#N)c2nc3ccccc3s2)cc1`, for which the IC50 was 2.51 µM.

On to `c1ccc(-c2nc(NCc3ccco3)c3ccccc3n2)nc1`, for which the IC50 is 5.54 µM.

As for `Fc1cccc(-c2cc3nc4c(c(N5CCOCC5)n3n2)CCCC4)c1`, the IC50 is 18.4 µM.

Regarding `COc1ccc(-c2nnc(NC(=O)c3ccc(S(=O)(=O)N4COCC4(C)C)cc3)o2)cc1`, the IC50 was 0.52 µM.

Turning to `Cc1cc(S(=O)(=O)N2CCN(c3ccccc3C)CC2)ccc1F`, the IC50 is 14.6 µM.

Regarding `CCn1c(C(=O)OC)cc2c1ccn2-c1ccc(F)cc1`, the IC50 was 17.2 µM.

`COc1ccc(-c2cc(C(=O)N3CCc4ccccc4C3)no2)cc1OC`: the half-inhibitory concentration (IC50) was 16.6 µM.

Consider `CCOC(=O)Nc1ccc2c(c1)N(C(=O)N1CCN(C)CC1)c1ccccc1S2`, for which the IC50 is 36.9 µM.

In the case of `COc1ccc(S(=O)(=O)N(Cc2cccs2)C2CCCC2)cc1`, the IC50 was 8.13 µM.

Regarding `CCOC(=O)C1CCN(C(c2cccnc2)c2c(NC(=O)c3ccco3)sc(C)c2C)CC1` (configuration not stated), the IC50 is 13.6 µM.

`CC(C)(C)C(=O)Cn1c(=N)n(Cc2ccccc2)c2ccccc21`: the IC50 was 17.2 µM.

`CCCCOc1ccc(S(=O)(=O)n2c(C)nc3ccccc32)cc1`: the IC50 was 11.4 µM.

Take `COc1ccc2c(c1)sc1nc(-c3ccccc3)cn12`: the IC50 was 12.2 µM.

Turning to `c1ccc(CSc2nnc(-c3ccco3)n2Cc2ccccc2)cc1`, the IC50 was 13.8 µM.

As to `CCCCOc1ccc(S(=O)(=O)Nc2cc(OC)ccc2OC)cc1`, the IC50 was 16.8 µM.

Turning to `Fc1ccc(CNc2nc(-c3ccco3)cc(C(F)(F)F)n2)cc1`, the IC50 was 13.9 µM.

For the molecule `O=C(Nc1nc2ccccc2n1CCOc1ccc(Cl)cc1)c1ccco1`, the concentration for half-maximal inhibition (IC50) was 25.2 µM.

With `Clc1ccc(OCCn2ccnc2)c2ccccc12`, the IC50 is 5.58 µM.

On to `Brc1ccc(-c2nc(-c3ccccc3)no2)o1`, for which the IC50 was 30.1 µM.

On to `Cc1ccnc(N2CCC(C(=O)Nc3cccc(C(F)(F)F)c3)CC2)n1`, for which the IC50 is 82.2 µM.

On to `Cc1cccc(N2CC(c3nc4ccccc4n3C)CC2=O)c1C` (configuration not stated), for which the IC50 is 4.93 µM.

In the case of `CCOC(=O)N1CCN(S(=O)(=O)c2ccc(OCC)c3ccccc23)CC1`, the IC50 is 14.2 µM.

Take `N#Cc1nc(COc2ccc(F)cc2)oc1N1CCN(Cc2ccccc2)CC1`: the IC50 is 14.4 µM.

Take `N#CC1=C(SCC(=O)NC23CC4CC(CC(C4)C2)C3)NC(=O)C(C#N)C12CCCCC2` (configuration not stated): the IC50 is 4.11 µM.

Regarding `CN(C)c1ccc(-c2nn3c(-c4ccncc4)nnc3s2)cc1`, the IC50 is 13.6 µM.

Turning to `COC(=O)c1[nH]c2ccccc2c1NC(=O)CN1CCN(c2cccc(OC)c2)C(C)C1` (configuration not stated), the IC50 is 18.6 µM.

For the molecule `c1ccc(-c2nc(CSc3nnc(-c4cccs4)o3)cs2)cc1`, the IC50 is 10.1 µM.

As for `COc1ccc2nc(SCC(=O)N(C)C3CCCCC3)c(C#N)cc2c1`, the IC50 is 15.8 µM.

`c1ccc(N2CCN(c3ncnc4c3oc3ccccc34)CC2)cc1`: the IC50 is 40.5 µM.

For the molecule `Cc1ccc(S(=O)(=O)c2nc(Nc3nccs3)sc2Cl)cc1`, the IC50 was 2.48 µM.

On to `O=C(COc1ccc(Cl)cc1)Nc1nnc(-c2ccc3c(c2)CCCC3)o1`, for which the IC50 is 0.25 µM.

For the molecule `COc1ccc(-c2noc(C)c2-c2ccc3ccccc3n2)c(O)c1`, the half-inhibitory concentration (IC50) is 8.91 µM.

For `Cc1nc(N2CCN(Cc3ccc4c(c3)OCO4)CC2)c2oc3ccccc3c2n1`, the IC50 was 11.6 µM.

For the molecule `O=S(=O)(Nc1ccc(S(=O)(=O)N2CCCCC2)cc1)c1ccc(Br)s1`, the IC50 was 4.39 µM.

In the case of `CC(C)(C)c1cc(C(F)(F)F)nc(SCCCNC(=O)c2ccco2)n1`, the IC50 is 6.37 µM.

Consider `Cn1c(NC(=O)c2ccccc2NC(=O)C(C)(C)C)nc2ccccc21`, for which the IC50 was 9.13 µM.

For the molecule `Cc1cccc(N2CCN(C(=O)c3ccc(NS(=O)(=O)c4c(C)noc4C)cc3)CC2)c1C`, the half-maximal inhibitory concentration (IC50) was 16.2 µM.

Turning to `Cc1ccc(NC(=O)c2nnn(-c3cc(C)cc(C)c3)c2N)cc1`, the IC50 was 21.9 µM.

With `CC1=CC(C)(C)N2C(=O)C3(C(C#N)=C(N)Oc4cc(O)ccc43)c3cccc1c32` (configuration not stated), the 50% inhibitory concentration (IC50) is 4.14 µM.

Turning to `COc1ccccc1-c1nnc(NC(=O)c2ccc(S(=O)(=O)N(C)C)cc2)o1`, the IC50 is 3.77 µM.

`COc1cccc(-c2cc(C(=O)N3C(C)CCCC3C)no2)c1` (configuration not stated): the IC50 was 32.8 µM.

Take `CCOC(=O)c1cc2sccc2n1CC(=O)N1CCCc2ccccc21`: the IC50 is 15.1 µM.

`CCOc1ccc(OCCSc2nnnn2C2CCCCC2)cc1`: the IC50 is 14.5 µM.

With `CCCCN1C(=O)C2ON(c3ccccc3C)C(c3ccco3)C2C1=O` (configuration not stated), the IC50 was 14.4 µM.

With `Cc1ccc2nc(NC(=O)CNS(=O)(=O)c3ccc(Br)s3)sc2c1`, the IC50 was 47.7 µM.

In the case of `COc1ccc(Oc2cn[nH]c2-c2ccc(O)cc2O)cc1`, the half-maximal inhibitory concentration (IC50) was 7.86 µM.

As to `CCn1c(C(=O)N2CCC(Cc3ccccc3)CC2)cc2sccc21`, the IC50 was 10.2 µM.

Turning to `O=C(Nc1nccs1)C(NS(=O)(=O)c1ccc(Br)s1)c1ccccc1` (configuration not stated), the IC50 was 12.8 µM.

As for `CSc1nc(N2CCOCC2)c2c3c(sc2n1)CCCC3`, the IC50 is 11.9 µM.

Regarding `CCOC(=O)c1c(-c2cccs2)csc1NC(=O)CN1CC(C)OC(C)C1` (configuration not stated), the IC50 was 24.8 µM.

In the case of `O=C(Nc1cccc(Cl)c1)N(CCCN1CCOCC1)Cc1ccccc1F`, the IC50 was 7.19 µM.

In the case of `CCOC(=O)N1CCC(c2cc(=O)n3[nH]c(C)c(-c4ccc(F)cc4)c3n2)CC1`, the 50% inhibitory concentration (IC50) was 1.68 µM.

As to `COc1ccc(S(=O)(=O)Nc2ccccc2C(=O)NCc2ccco2)cc1Br`, the half-inhibitory concentration (IC50) is 9.63 µM.

For `c1ccc(Cn2nnnc2C(c2cccs2)N2CCCCCC2)cc1` (configuration not stated), the IC50 is 9.47 µM.

`CCOC(=O)C1CN(c2cc3c(cc2F)c(=O)c(C(=O)O)cn3CC)OC1C(=O)OCC` (configuration not stated): the IC50 is 0.81 µM.

In the case of `Cc1cc(N2CCCCC2)n2ncc(-c3ccccc3)c2n1`, the IC50 was 17.3 µM.

Regarding `N#CC1=C(N)SC(N)=C(C#N)C1CCC1CCCCC1`, the IC50 was 3.65 µM.

As for `N#Cc1c(/N=C/c2ccco2)oc(-c2ccccc2)c1-c1ccccc1`, the IC50 is 6.78 µM.

As for `CCC(=O)N1CCN(c2cc3c(cc2F)c(=O)c(C(=O)O)cn3CC)CC1`, the IC50 was less than 0.2 µM.

Regarding `CCCCCCN=C(CC)c1c(O)n(CCCC)c(=O)[nH]c1=O`, the IC50 is 11.8 µM.

Take `CCCCNc1cc(C)nc(NCc2ccccc2)n1`: the IC50 is 7.8 µM.

Take `COc1ccc(C(=O)Nn2cnc3scc(-c4cccs4)c3c2=O)c(O)c1`: the IC50 is 3.24 µM.

`Cc1cc(C)n(-c2nc(NC(C)C)nc(NC(C)C)n2)n1`: the IC50 was 2.96 µM.

On to `COc1cc(NS(=O)(=O)c2ccc(OC)c(C)c2C)c(OC)cc1Cl`, for which the half-maximal inhibitory concentration (IC50) is 16.8 µM.

Regarding `CC(C)(C)c1ccc(Cn2nnc3c(=O)[nH]c(C4CCCN(C(=O)Cc5cccs5)C4)nc32)cc1` (configuration not stated), the half-inhibitory concentration (IC50) is 15.6 µM.

With `Cn1c(=O)c2c(SCc3cccnc3)nc(CC(C)(C)C)nc2n(C)c1=O`, the IC50 is 8.18 µM.

For `COc1ccc(Cn2nnnc2C(C(C)C)N2CCc3ccccc32)cc1` (configuration not stated), the IC50 was 12.7 µM.

Consider `C=C(C)COc1ccc(-c2[nH]ncc2Oc2ccccc2OC)c(O)c1`, for which the IC50 was 5.72 µM.
